Tested on: MS2 coat protein
Assay: apparent Kd, MS2 coat protein; higher = weaker binding; RNA-MaP array
How it was run: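 RNA designs were transcribed from sequenced DNA templates on an Illumina sequencing chip and then incubated at room temperature with fluorescently labeled MS2 coat protein at 1.5 nM to 3 μM, with or without input ligand, in Tris-HCl pH 7.5 buffer containing KCl, MgCl2, BSA, DTT, tRNA and Tween20. Incubation lasted 0.8–1.5 h at the lowest protein concentrations and 10–20 min at the highest. Apparent Kd is the median of binding-curve fits made for each cluster. Designs measured on fewer than 10 clusters were excluded.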

[1] = designed as: OFF switch for flavin mononucleotide, no ligand
[2] = ligand present: flavin mononucleotide, designed as: OFF switch for flavin mononucleotide
[3] = designed as: ON switch for flavin mononucleotide, no ligand
[4] = ligand present: flavin mononucleotide, designed as: ON switch for flavin mononucleotide
[5] = designed as: ON switch for tryptophan, no ligand
[6] = ligand present: tryptophan, designed as: ON switch for tryptophan

| Sequence | apparent Kd [1] | apparent Kd [2] | further results |
| --- | --- | --- | --- |
| UUUAAGAGAGGAUAUGUAGAAUAUAACAUGAGGAUCACCCAUGUACAGAGUGUUAAAGUCACAGAAGGCUCCAUGU | 27.5 nM | 20.6 nM | – |
| GCAACAUGUUCAGGAUAUACGCUACAAACUCGUGUAGAAGGGAAGGAUACAAUUACAUGAGGAUCACCCAUGUGUUAUCCGAUU | – | – | apparent Kd [3]: 23.7 nM; apparent Kd [4]: 20.8 nM |
| CUGGAUCCGGGAGGAUAUAGACGUUCAGCCUCGUUGCUAACAAGACAUGAGGAUCACCCAUGUAUCUAGAAGGCCCGCCUGGGA | – | – | apparent Kd [3]: 19.8 nM; apparent Kd [4]: 13.8 nM |
| CUCUCGCAAGGAUAUACACAGUGGAAUAUCAUAAGGUGAACACAUGAGGAUCACCCAUGUAGAAGGUGCAUAAG | – | 38.5 nM | – |
| UUGUGUUCUUAGGAUAUACAACUUACCAUCAGAGUAGAAGGAAGGACAUGAGGAUCACCCAUGUGGGCUAGCAG | 154 nM | 21.7 nM | – |
| UAACUCAAGUAACAGGAUAUGAGUGCGGAUACAUGAGGAUCACCCAUGUUGACGAUAACCGGACAACAGAAGGGUACCUAACUUGG | – | – | apparent Kd [3]: 33.5 nM; apparent Kd [4]: 22.2 nM |
| UGCGCGAGAGGAUAUUAUCGUAACUACAUGAGGAUCACCCAUGUUUCGCCCGUAGCUGGAUAAGAAGGCUCGAGUG | 14.6 nM | 20.7 nM | – |
| CCAAACACUGGAGGAUAUGCAAGAACAUGAGGAUCACCCAUGUAGUAACGAUAAAGAAAACAAGCGCAGAAGGCCACAUCUCUA | – | – | apparent Kd [3]: 14.2 nM; apparent Kd [4]: 6.49 nM |
| CUAAGAUAAGAAGGAUAUAAAACAUGAGGAUCACCCAUGUAAAAGUACAUCACACUACAAAUGGAUUAGAAGGUCUUAAUAACC | 10.2 nM | 8.47 nM | – |
| UCGGUAUAUACAGGAUAUGGUCAAUACAUGAGGAUCACCCAUGUUAGAGCGGCAAAUAGGAUCUUCCAGAAGGGUACUUGCUUA | 14.8 nM | 11.5 nM | – |
| AGUUACAUGAGGAUCACCCAUGUCCGGUUGCGAGGACCGGUACGGCCGCCACUCGGGUACAUCCCAGAAAAUACUGAAUGCCUGC | – | – | apparent Kd [5]: 55.4 nM; apparent Kd [6]: 51 nM |
| UAUGGCAACUUAGGAUAUCAAUGCAUCGAUUAUUGAGAAGGAAGAAACAUGAGGAUCACCCAUGUCUCUACAGGGAUAAGGACC | 7.38 nM | 7.98 nM | – |
| AUACCAUCCCAAGGAUAUGUUACCUAGACAUGAGGAUCACCCAUGUGAGAUUAGAGCUGUCGCGUACAGAAGGUGGUGAUGACA | 25.3 nM | 28.1 nM | – |
| UAGAAUACAGGAUAUACAGCGAGAAAUCAUAUAAUAUACACACAUGAGGAUCACCCAUGUAGAAGGGAAUAAGG | 24.9 nM | 24 nM | – |
| GUCGGCUCAGUGUAGGAUAUGUCAAAGGUCACAUGAGGAUCACCCAUGUCUCGACGCAAAUUAGGACAGAAGGACAGCCAAAGCAU | – | – | apparent Kd [3]: 7.57 nM; apparent Kd [4]: 4.97 nM |
| UAGGUGCUCUAAGGAUAUUAUACAUGAGGAUCACCCAUGUGGCGACCAAGGGUAGAAGAGGAACUUAAGAAGGUAGAUGUAUAG | 43.2 nM | 34 nM | – |
| UAACCCGUGUAGAAGGCAAGCUCCGCGCUGGUCGUCAUCACAUGAGGAUCACCCAUGUGGAAGAUUGAGGAUAUACGCGCGAUG | 5.45 nM | 7.53 nM | – |
| UGCAGGCGAACAGGAUAUCACACAUGAGGAUCACCCAUGUAAACUACUUAAGAAAGGGAGCCUCGUGAGAAGGGUUUCUUUGGG | 74.6 nM | 60.1 nM | – |
| CCGUACCCGGAGAAGGAAGUCGUUGGAUGGCCAACAUGAGGAUCACCCAUGUGAUUUCAACUUACUUAGGAUAUCCAAAAUGAG | – | – | apparent Kd [3]: 58.4 nM; apparent Kd [4]: 24.1 nM |
| GACGAGUGCGAGUCACAUGAGGAUCACCCAUGUAACCAUGGGCAGGAUAUCUACCAGUUACUUUCAGAGAAGGGCCAACGAACU | – | – | apparent Kd [3]: 419 nM; apparent Kd [4]: 108 nM |
| CUCAGGCUGCGAGGAUAUCCGUCGAAUCAAACAGGAGAAGGCGCAUACAUGAGGAUCACCCAUGUGCUGACUUGUCCGUGAAUC | 5.46 nM | 6.37 nM | – |
| CGGGUGUAGACAGGAUAUGCAAAUAAAGGUGAAGCAGAAGGGUCACAUGAGGAUCACCCAUGUCACUAAAUUGGCGGUAUAAGA | 39 nM | 159 nM | – |
| AUCAUGAUUUUAGGAUAUAUGACGUUAUACAAUGGACAUGAGGAUCACCCAUGUAGUCGCGCUCUAUAGAAGGAAAGCUCAGUU | 44.1 nM | 36.5 nM | – |
| UAGGAUUAAGGAGGAUAUCGCCAAUAAGCUUCGCGAGAAGGCCUAUAUACAUGAGGAUCACCCAUGUUUGGUUGUUAGUGUCUU | 7.9 nM | 10.6 nM | – |

| Sequence | apparent Kd [1] | apparent Kd [2] | further results |
| --- | --- | --- | --- |
| UUCCUUGUCGAGAAGGAAUGGCACUUGAGGCGAUUAGGAUAUCGAUACAUGAGGAUCACCCAUGUUGUGUCUCAUAGUAUGACA | 12 nM | 12.4 nM | – |
| CCGCUUGCAGGAUAUACAUGAGGAUCACCCAUGUUAAGAGAACAGUAACAAAGCAUUUGUAGAAGGGCAAUACG | 9.81 nM | 9.19 nM | – |
| GAUCCACAUGAGGAUCACCCAUGUGAGGAUACCAGUACCAGAUCCUACCCUUGGCAGCCUAACCUUCAUUCAACACGAAUAAGAA | – | – | apparent Kd (designed as: ON switch for theophylline, no ligand): 12.4 nM; apparent Kd (ligand present: theophylline, designed as: ON switch for theophylline): 14.3 nM |
| AGGAACGAAGGAUAUGAUGAAUAGUACAUGAGGAUCACCCAUGUGGCCACCUUAGACAUCUCAGAAGGACGAUACU | 33.6 nM | 25.1 nM | – |
| GGACGGUGGUGAGGAUAUUGUCACAUGAGGAUCACCCAUGUCGUCUGGGAGCGGACUCCUCGGUCCAAGAAGGCACGACCAGCC | 246 nM | 431 nM | – |
| UCACACGUUGUAGGAUAUGUCACGCAUAGAACAUGAGGAUCACCCAUGUAUCCCUGUCAUGCCAGACAGAAGGACACUAACGCG | 55.5 nM | 129 nM | – |
| GGGAGAAAUGGAGGAUAUAUUAAAGCACAGCUGACAUGAGGAUCACCCAUGUGAAUUAAAGAUGCAUAGAAGGCCAAACUACAA | – | – | apparent Kd [3]: 17.3 nM; apparent Kd [4]: 11.8 nM |
| AGGAUCCAGGAGAAGGCAACUGUAGUUUGGCAUUGAGGAUAUCCAAAGACCCGCUAGAUAGGAGCACAUGAGGAUCACCCAUGU | – | – | apparent Kd [3]: 35.5 nM; apparent Kd [4]: 19.1 nM |
| UCGUGCAGAUAGGAUAUAUAGUCACUGUCGUCUAUAGAAGGAUCUACAUGAGGAUCACCCAUGUAAUGUGAGUC | 132 nM | 30.6 nM | – |
| CCCUCCAGAACGGCCGCCACUAAAGGGUUGUGUGCGACUCCGGAACAUGAGGAUCACCCAUGUCUUAGGACCGGGUUCCCUUCUA | – | – | apparent Kd [5]: 62 nM; apparent Kd [6]: 56.5 nM |
| CAGUGAAGAGGAUAUACAUGAGGAUCACCCAUGUACCGUGGUCCAUAUCAUAAUUCGAGUAGAAGGCUUAACCA | 114 nM | 108 nM | – |
| GGAAUGUGAGGAUAUAGGUGACCAAUACAAAACACAAAGAUCUAGAAGGCACAUGAGGAUCACCCAUGUAUACG | 19.9 nM | 17.9 nM | – |
| GAUGUCAAACAGAAGGAAGACUUGUACAAGGACUUAGGAUAUGUACAUGAGGAUCACCCAUGUGACUAAUGCGGGCCAUAUGAC | 15.1 nM | 16.9 nM | – |
| AUAGCAUGAGUAGGAUAUUUUGAGCGUUGUGCAAAAGAAGGACUGACCGUGAUUAUAAUAUACAUGAGGAUCACCCAUGUUACA | 9.42 nM | 8.03 nM | – |
| UUGAGAGGACAGAAGGUUGGGCUCUUGAUCUACGCGCGCGACAUGAGGAUCACCCAUGUGCUUCCAAAGGAUAUGUCACUCGCA | – | – | apparent Kd [3]: 138 nM; apparent Kd [4]: 44.8 nM |
| AAGACGAAGAAGAAGGGCAUACAUGAGGAUCACCCAUGUGAAAAUGUGCUGAAAGAACAUAAAUUGCAGGAUAUUCACACAAGU | – | – | apparent Kd [3]: 11.2 nM; apparent Kd [4]: 6.42 nM |
| UUGAAGAAUCACAUGAGGAUCACCCAUGUCAGGGUGAGUUUUGAGGAUAUACCGCCCAGGACUCGGUAGAAGGCAAGAAAUUAA | 553 nM | 562 nM | – |
| GUCGUCACAGGAUAUACAUGAGGAUCACCCAUGUUCCCGUGUAAAUGGGUUGUGUUAGGUAGAAGGGUGCACGC | 17.4 nM | 27.8 nM | – |
| CCUCGUAAUGAGGAUAUUAGGAAUUCUGGUCCAUAAGAAGGCAUGACAUGAGGAUCACCCAUGUAGCGGAUGGG | 102 nM | 145 nM | – |
| AGAGUUAUUGAGAAGGAAACAUUGACAUGAGGAUCACCCAUGUACUUGGCUAAGGAGCCGAGUGUUUAGGAUAUCAUUCAGAUA | – | – | apparent Kd [3]: 25.6 nM; apparent Kd [4]: 9.33 nM |
| CUGAAAGUAGAGGAUAUGUGAAUAGCAGCGAUGACAGAAGGCUACACAUGAGGAUCACCCAUGUAAUCCCGUGC | 20.4 nM | 28.1 nM | – |
| AAAUACAUGAGGAUCACCCAUGUCAAUAAUCGAGGACCGGUACGGCCGCCACUCGAUCGGCCAAGAAAAUGAAAGAUGAUCUCUA | – | – | apparent Kd [5]: 26.9 nM; apparent Kd [6]: 30.7 nM |
| AUGAGCUGAGGAUAUAUUAACCUGUACAUGAGGAUCACCCAUGUAGCGUGUAGAGUGAGAAUAGAAGGCAGACAUC | 17.2 nM | 12.8 nM | – |
| CGUUAGCAGUAGAAGGUAGCCGGCAGGUCAGGGCGACCACAUGAGGAUCACCCAUGUCUAUGUUCUAAGGAUAUACUGACCCAA | 5.2 nM | 5.59 nM | – |

— the EternaBench riboswitch data
